Active and inactive are the calls of the source.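 The calls were made as follows, unless noted: active = viability at or below 10% of carrier control in both of two separate runs; inconclusive = viability at or below 10% in only one of the two runs; inactive = the rest.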
What was measured:
[1] = reducers of endogenous Her2 protein level, primary screen, SKBR3 breast tumor cells, AlphaScreen, ATP viability (AID 461;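 active = Her2 level under about 52% in both replicate screens, with viability over 70% of control, limit read from the data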;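 as to Her2 level: lower value means less Her2 protein in the cells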;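 as to viability: percent of carrier control wells set as 100% viability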); settings: 18-24 h, measured here: SKBR3 viability, ATP luminescence, at 10 µM
[2] = target: Receptor tyrosine-protein kinase erbB-2 (Homo sapiens) (UniProt P04626); assay: as above; settings: 18-24 h, at 10 µM, stronger effect = lower value
[3] = SK-BR-3 cell growth inhibitors, pilot screen, 24 h, human (AID 572); settings: SK-BR-3 viability, CellTiter-Glo luminescence, at 10 µM, stronger effect = lower value;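 also: compound exposure lasted between 18 and 24 h rather than exactly 24 h; 100% = carrier-treated control wells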
[4] = HUVEC growth inhibition – cell-based, human, primary screen (AID 575;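 active = viability at or below 30% in both replicate assays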;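 also: 100% = median of untreated cell wells with 0.1% DMSO on each plate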); settings: HUVEC proliferation, CellTiter-Glo luminescence, 72 h; at 10 µM; stronger effect = lower value
Summary of the method: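 Test system: primary human umbilical vein endothelial cells; medium: endothelial basal medium with 2% FBS plus growth supplements; dosing: 10 µM compound only; times: 72 h treatment at 37 °C; signal: CTG luminescence; read-out: % viability relative to median vehicle-well signal on each plate; control set: vehicle and MePR control wells; plate: 384-well, collagen-coated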

[5] = growth inhibitors of H69AR lung tumor, primary screen, human, duplicate replicates (AID 580;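 active = viability at or under a set limit in both replicates, limit being median viability minus 3 SD, cut at about 48% in these data, passing the limit was not always enough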;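 also: 100% = mean luminescence of untreated wells and 0% = no signal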); settings: H69AR lung tumor cells viability, ATP luminescence, 72 h; at 10 µM; stronger effect = lower value
[6] = reversal of MRP1-mediated doxorubicin resistance, pilot screen, H69AR cells, doxorubicin co-treatment (AID 601;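 active = viability loss from added drug above about 55%, and viability with drug at most 40%, in both replicates, limit read from the data, passing the limit was not always enough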); settings: CellTiter-Glo, 72 h, at 10 µM; for differential viability (reversal): stronger effect = higher value
[7] = 384-well plate pilot, post-Golgi transport modulator project, inhibition of yeast transport mutant growth (AID 636; in the data active = inhibition above about 31%); settings: absorbance 615 nm, about 18 h, stronger effect = higher value
[8] = growth suppression of yeast trafficking mutant, preliminary HTS, modulators of trafficking downstream of Golgi apparatus project, 1536-format plate, OD 615 nm (AID 637; in the data active = inhibition above about 30%); settings: yeast transport mutant growth, absorbance 615 nm, 18 h; stronger effect = higher value
[9] = H69AR cells + 2 uM doxorubicin, measured here: viability with 2 uM doxorubicin, stronger effect = lower value
[10] = H69AR cells, compound alone cytotoxicity

Receptor tyrosine-protein kinase erbB-2 (Homo sapiens), sequence (P04626 whole entry, looked up): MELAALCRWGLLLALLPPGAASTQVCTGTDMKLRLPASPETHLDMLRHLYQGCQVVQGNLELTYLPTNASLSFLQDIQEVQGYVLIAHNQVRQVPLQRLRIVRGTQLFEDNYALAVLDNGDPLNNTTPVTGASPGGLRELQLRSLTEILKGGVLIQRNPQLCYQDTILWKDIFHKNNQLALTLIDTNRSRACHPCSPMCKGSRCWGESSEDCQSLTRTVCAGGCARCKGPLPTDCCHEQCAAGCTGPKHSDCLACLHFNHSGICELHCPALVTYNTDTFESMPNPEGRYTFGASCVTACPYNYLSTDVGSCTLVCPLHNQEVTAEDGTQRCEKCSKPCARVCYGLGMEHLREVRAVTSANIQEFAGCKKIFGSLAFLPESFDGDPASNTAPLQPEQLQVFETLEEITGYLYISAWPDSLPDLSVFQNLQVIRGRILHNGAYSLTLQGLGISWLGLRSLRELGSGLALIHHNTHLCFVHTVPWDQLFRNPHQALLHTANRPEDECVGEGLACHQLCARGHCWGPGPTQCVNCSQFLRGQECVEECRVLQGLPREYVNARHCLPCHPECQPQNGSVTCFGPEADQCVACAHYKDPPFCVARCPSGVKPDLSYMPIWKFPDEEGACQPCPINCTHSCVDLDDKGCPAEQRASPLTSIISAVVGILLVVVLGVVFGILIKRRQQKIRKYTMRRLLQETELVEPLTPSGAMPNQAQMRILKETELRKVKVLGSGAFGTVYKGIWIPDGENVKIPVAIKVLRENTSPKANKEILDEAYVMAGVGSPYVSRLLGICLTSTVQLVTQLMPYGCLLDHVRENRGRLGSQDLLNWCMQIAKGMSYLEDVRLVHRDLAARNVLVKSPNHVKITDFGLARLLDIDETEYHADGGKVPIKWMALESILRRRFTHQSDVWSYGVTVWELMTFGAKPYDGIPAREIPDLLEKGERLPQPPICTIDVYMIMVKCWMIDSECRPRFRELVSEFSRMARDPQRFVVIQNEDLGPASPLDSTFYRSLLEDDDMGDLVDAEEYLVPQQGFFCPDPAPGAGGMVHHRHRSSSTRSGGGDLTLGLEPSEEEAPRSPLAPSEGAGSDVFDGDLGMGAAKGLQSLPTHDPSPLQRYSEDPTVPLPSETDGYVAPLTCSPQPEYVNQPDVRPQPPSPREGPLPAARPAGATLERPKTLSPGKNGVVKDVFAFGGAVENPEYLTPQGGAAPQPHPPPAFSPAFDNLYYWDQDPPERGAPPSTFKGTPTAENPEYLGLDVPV

Structure (SMILES)	viability [1] [%]	Her2 level [2]	viability [3]	viability [4]	viability [5]	differential viability (reversal) ([6]; H69AR cells + 2 uM doxorubicin)	viability [6, 9] [%]	viability [6, 10] [%]	inhibition [7]	inhibition [8]
O=C(Nc1cccc(C(=O)N2CCOCC2)c1)c1cccnc1	99.5	118% (inactive)	99.5% (inactive)	91% (inactive)	91.2% (inactive)	-9.23% (inactive)	100	91.2	-6.18% (inactive)	-3.11% (inactive)
CCN(CC(=O)Nc1ccc(S(N)(=O)=O)cc1)S(=O)(=O)c1cc(C)ccc1OC	76.5	105% (inactive)	76.5% (inactive)	109% (inactive)	114% (inactive)	14.4% (inactive)	99.2	114	-3.55% (inactive)	-1.67% (inactive)
CC(=O)Nc1ccc2c(c1)nc(CCNC(=O)c1ccccc1)n2C	90.5	89% (inactive)	90.5% (inactive)	110% (inactive)	102% (inactive)	15.8% (inactive)	85.7	102	-8.36% (inactive)	-1.43% (inactive)
Cc1cc(O)c(C(C)C)cc1N=C1CSC(=O)N1	89	78.5% (inactive)	89% (inactive)	95.3% (inactive)	87.7% (inactive)	1.7% (inactive)	86	87.7	-2.11% (inactive)	-1.82% (inactive)
CCOC(=O)N1CCN(c2c(N3CCN(c4ccccn4)CC3)c(=O)c2=O)CC1	104	103% (inactive)	104% (inactive)	95.4% (inactive)	92.5% (inactive)	9.85% (inactive)	82.6	92.5	-2.67% (inactive)	-2.79% (inactive)
CN(C1CCS(=O)(=O)C1)S(=O)C12CC3CC(CC(C3)C1)C2 (stereo not given)	83	95.5% (inactive)	83% (inactive)	92.8% (inactive)	99.9% (inactive)	3.66% (inactive)	96.3	99.9	-5.75% (inactive)	-5.08% (inactive)
Cc1nn(Cc2ccc(C(=O)NC3CCCCC3)o2)c(C)c1Br	94.5	90% (inactive)	94.5% (inactive)	86.9% (inactive)	92.9% (inactive)	-5.8% (inactive)	98.7	92.9	-3.29% (inactive)	-5.17% (inactive)
O=C1CC(N2CCN(c3ccc(Cl)c(Cl)c3)CC2)C(=O)N1 (stereo not given)	67.5	103% (inactive)	67.5% (inactive)	76.5% (inactive)	107% (inactive)	18.3% (inactive)	89.1	107	-2.84% (inactive)	27.7% (inactive)
O=C1CS/C(=N\C(=O)N2c3ccccc3Sc3ccccc32)N1	102	98.5% (inactive)	102% (inactive)	94% (inactive)	105% (inactive)	14.4% (inactive)	90.2	105	-7.07% (inactive)	1.29% (inactive)
COc1ccc(C)cc1NS(=O)(=O)c1ccc(NS(=O)(=O)c2ccc(NC(C)=O)cc2)cc1	128	104% (inactive)	128% (inactive)	94.9% (inactive)	93.5% (inactive)	4.67% (inactive)	88.9	93.5	-6.67% (inactive)	1.29% (inactive)
Cc1cc(NC(=O)CCOc2ccccc2)no1	85.5	96.5% (inactive)	85.5% (inactive)	87% (inactive)	88.6% (inactive)	2.89% (inactive)	85.7	88.6	-2.34% (inactive)	1% (inactive)
CC(C)(C)c1cc(CCC(=O)N2CCNCC2)c(C(C)(C)C)cc1O	106	85.5% (inactive)	106% (inactive)	82.9% (inactive)	98.3% (inactive)	8% (inactive)	90.3	98.3	-0.26% (inactive)	-2.46% (inactive)
COc1ccc(N(C(=O)c2ccco2)S(=O)(=O)c2cc(OC)ccc2OC)cc1	102	84.5% (inactive)	102% (inactive)	81% (inactive)	72.2% (inactive)	-25.7% (inactive)	97.9	72.2	-1.84% (inactive)	4.17% (inactive)
Cc1ccc(-c2cc(C(=O)NCCN3CCOCC3)no2)cc1	86.5	120% (inactive)	86.5% (inactive)	95.3% (inactive)	99.8% (inactive)	12.7% (inactive)	87	99.8	3.07% (inactive)	-6.83% (inactive)
N#CC1=C(N)N(c2ccccc2)C2=C(C(=O)CCC2)C1c1cccs1 (stereo not given)	96.5	97.5% (inactive)	96.5% (inactive)	80.8% (inactive)	70.3% (inactive)	46.8% (inactive)	23.5	70.3	-5.95% (inactive)	0.83% (inactive)

From PubChem BioAssay
